Data as given in ChEMBL document CHEMBL1122839, “Synthesis and antidiarrheal activity of N-(aminoiminomethyl)-1H-pyrrole-1-acetamides related to guanfacine” (1985).
Several values for one entry are separate records, joined by “and”; a condition that tells them apart may be missing. Equal entries are not always repeated. Activity calls are given as the source filed them. The rule behind the calls is not given here.

Columns and labels:
Rattus norvegicus [1] = experiment: Percent inhibition of caster oil induced diarrhea in rats at a dose of 30 mg/kg peroral administration after 2 hours; NS=Not significant; type: functional, organism-based; set-up: dose 30 mg/kg
Rattus norvegicus [2] = experiment: Percent inhibition of caster oil induced diarrhea in rats at a dose of 30 mg/kg peroral administration after 6 hours; NS=Not significant; type: functional, organism-based; set-up: dose 30 mg/kg
Rattus norvegicus [3] = experiment: Percent inhibition of caster oil induced diarrhea in rats at a dose of 1 mg/kg peroral administration after 6 hr; type: functional; conditions: route oral
Rattus norvegicus [4] = experiment: Percent inhibition of caster oil induced diarrhea in rats at a dose of 30 mg/kg peroral administration after 6 hours; type: functional; conditions: for inhibition in vivo at 30 mg/kg: Rattus norvegicus, 6 h
Rattus norvegicus [5] = experiment: Percent inhibition of caster oil induced diarrhea in rats at a dose of 10 mg/kg peroral administration after 6 hours; type: functional; conditions: for Inhibition: 10 mg/kg; for inhibition in vivo at 10 mg/kg: Rattus norvegicus, 6 h
Rattus norvegicus [6] = experiment: Percent inhibition of caster oil induced diarrhea in rats at a dose of 1 mg/kg peroral administration after 2 hr; type: functional; conditions: route oral
Rattus norvegicus [7] = experiment: Percent inhibition of caster oil induced diarrhea in rats at a dose of 30 mg/kg peroral administration after 2 hours; type: functional; conditions: route oral
Rattus norvegicus [8] = experiment: Percent inhibition of caster oil induced diarrhea in rats at a dose of 3 mg/kg peroral administration after 2 hr; type: functional; conditions: route oral
Method in brief: (§1)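 Male rats housed singly on wide-mesh grids, food-deprived overnight, water free; groups of six dosed orally in 0.3% hydroxymethylcellulose/0.9% saline (10 mL/kg) or vehicle. Castor oil 1 mL orally 1 h later. Feces collected on preweighed papers and weighed at 2 and 6 h after castor oil; output expressed as percentage of vehicle group.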

Rattus norvegicus [9] = experiment: Percent inhibition of caster oil induced diarrhea in rats at a dose of 3 mg/kg peroral administration after 6 hr; type: functional; conditions: route oral; method in brief: as §1
Rattus norvegicus [10] = experiment: Percent inhibition of caster oil induced diarrhea in rats at a dose of 10 mg/kg peroral administration after 2 hours; type: functional; conditions: route oral
Rattus norvegicus [11] = experiment: Cardiovascular activity in normotensive rats after oral administration of 30 mg/kg after 2 hr; type: functional
Method in brief: (§2)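 Female normotensive rats with left carotid artery cannulae placed under anaesthesia. The next day they received the test substance orally in 0.5% hydroxymethylcellulose/0.9% saline (10 mL/kg), or vehicle alone. Systolic blood pressure was measured from the cannula, and heart rate from the pressure-triggered tachometer, predose and at 1, 2, 4 and 6 h. Values are means; significance was judged against predose values.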

Rattus norvegicus [12] = experiment: Cardiovascular activity in normotensive rats after oral administration of 30 mg/kg after 4 hr; type: functional; method in brief: as §2
Rattus norvegicus [13] = experiment: Cardiovascular activity in normotensive rats after oral administration of 30 mg/kg after 6 hr; type: functional; method in brief: as §2
Rattus norvegicus [14] = experiment: Cardiovascular activity in normotensive rats after oral administration of 30 mg/kg aof the compound after 1 hr; type: functional
Method in brief: (§3)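 Female normotensive rats with left carotid artery cannulae implanted under anaesthesia; dosed orally the next day in 0.5% hydroxymethylcellulose/0.9% saline (10 mL/kg) or vehicle alone. Systolic blood pressure taken by pressure transducer before dosing and at 1, 2, 4, 6 h; heart rate from tachometer triggered by pressure signal. Mean values; significance versus predose.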

Rattus norvegicus [15] = experiment: Cardiovascular activity in normotensive rats after oral administration of 30 mg/kg after 1 hr; type: functional; method in brief: as §3
Rattus norvegicus [16] = experiment: Cardiovascular activity in normotensive rats at a dose of 30 mg/kg oral administration after 4 hr; type: functional; method in brief: as §2
Rattus norvegicus [17] = experiment: Cardiovascular activity in normotensive rats at a dose of 30 mg/kg oral administration after 6 hr; type: functional; method in brief: as §2
Rattus norvegicus [18] = experiment: Cardiovascular activity in normotensive rats at a dose of 30 mg/kg oral administration after 1 hr; type: functional; method in brief: as §2
Rattus norvegicus [19] = experiment: Cardiovascular activity in normotensive rats at a dose of 30 mg/kg oral administration after 2 hr; type: functional; method in brief: as §2
Rattus norvegicus [20] = experiment: Percent inhibition of caster oil induced diarrhea in rats at a dose of 3 mg/kg peroral administration after 2 hours; type: functional; conditions: route oral
Rattus norvegicus [21] = experiment: The compound was tested for cardiovascular activity in normotensive rats after oral administration of 30 mg/kg after 1 hr; type: functional, Heart; method in brief: as §2
Rattus norvegicus [22] = experiment: Percent inhibition of caster oil induced diarrhea in rats at a dose of 1 mg/kg peroral administration after 2 hours; type: functional; conditions: route oral
Rattus norvegicus [23] = experiment: Percent inhibition of caster oil induced diarrhea in rats at a dose of 3 mg/kg peroral administration after 6 hours; NS=Not significant; type: functional, organism-based; set-up: dose 3 mg/kg
Rattus norvegicus [24] = experiment: Percent inhibition of caster oil induced diarrhea in rats at a dose of 1 mg/kg peroral administration after 6 hours; NS=Not significant; type: functional, organism-based; set-up: dose 1 mg/kg
Rattus norvegicus [25] = experiment: Percent inhibition of caster oil induced diarrhea in rats at a dose of 1 mg/kg peroral administration after 6 hr; NS=Not significant; type: functional, organism-based; set-up: dose 1 mg/kg
Rattus norvegicus [26] = experiment: Percent inhibition of caster oil induced diarrhea in rats at a dose of 3 mg/kg peroral administration after 6 hr; NS=Not significant; type: functional, organism-based; set-up: dose 3 mg/kg
Rattus norvegicus [27] = experiment: Percent inhibition of caster oil induced diarrhea in rats at a dose of 1 mg/kg peroral administration after 2 hours; NS=Not significant; type: functional, organism-based; set-up: dose 1 mg/kg
Rattus norvegicus [28] = experiment: Percent inhibition of caster oil induced diarrhea in rats after 2 hours at 3 mg/kg of dose after peroral administration; type: functional; conditions: route oral
Rattus norvegicus [29] = experiment: Percent inhibition of caster oil induced diarrhea in rats after 6 hours at 1 mg/kg of dose after peroral administration; NS=Not significant; type: functional, organism-based; set-up: dose 1 mg/kg
Rattus norvegicus [30] = experiment: Percent inhibition of caster oil induced diarrhea in rats after 6 hours at 3 mg/kg of dose after peroral administration; NS=Not significant; type: functional, organism-based; set-up: dose 3 mg/kg
Rattus norvegicus [31] = experiment: Percent inhibition of caster oil induced diarrhea in rats after 2 hours at 1 mg/kg of dose after peroral administration; NS=Not significant; type: functional, organism-based; set-up: dose 1 mg/kg

`CC1C=C[C@@H](C)N1C(C)C(=O)N=C(N)N` (stereo partly specified) was tested, and the inhibition (Rattus norvegicus [1]) was “inactive” and the inhibition (Rattus norvegicus [2]) was “inactive”.
Work on `CC1C=C[C@@H](C)N1CC(=O)N=C(N)N.Cl.Cl` (stereo in doubt; 11) yielded an inhibition in vivo at 1 mg/kg (Rattus norvegicus [3]) of 46%, an Inhibition (Rattus norvegicus [4]; route oral, 30 mg/kg) of 100% and an Inhibition (Rattus norvegicus [5]; route oral) of 45%. For the same compound, the inhibition in vivo at 1 mg/kg (Rattus norvegicus [6]) was 100%.
In the case of `CN(C)C(=O)C(CCN1CCC(O)(c2ccc(Cl)cc2)CC1)(c1ccccc1)c1ccccc1` [LOPERAMIDE], the inhibition in vivo at 30 mg/kg (Rattus norvegicus [7]) was 98%, the inhibition in vivo at 30 mg/kg (Rattus norvegicus [4]; route oral) was 97% and the inhibition in vivo at 3 mg/kg (Rattus norvegicus [8]) was 96%. For the same compound, the inhibition in vivo at 3 mg/kg (Rattus norvegicus [9]) was 77%, the inhibition in vivo at 10 mg/kg (Rattus norvegicus [10]) was 100% and the inhibition in vivo at 10 mg/kg (Rattus norvegicus [5]; route oral) was 99%. It also gave a Heart rate (Rattus norvegicus [11]) of 290 beats min-1, a Systolic blood pressure (Rattus norvegicus [11]) of 117 mmHg and a Heart rate (Rattus norvegicus [12]) of 324 beats min-1. The Systolic blood pressure (Rattus norvegicus [12]) was 124 mmHg, the Heart rate (Rattus norvegicus [13]) was 360 beats min-1 and the Systolic blood pressure (Rattus norvegicus [13]) was 125 mmHg. It also gave a Systolic blood pressure (Rattus norvegicus [14]) of 119 mmHg and a Heart rate (Rattus norvegicus [15]) of 278 beats min-1.
`CC1C=C[C@@H](C)N1C(=O)C(=O)N=C(N)N` (stereo partly specified) was tested, and the inhibition (Rattus norvegicus [1]) was “inactive” and the inhibition (Rattus norvegicus [2]) was “inactive”.
Compound `Cc1ccc(C)n1CC(=O)N=C(N)N.Cl` has an inhibition in vivo at 30 mg/kg (Rattus norvegicus [7]) of 96%, an inhibition in vivo at 30 mg/kg (Rattus norvegicus [4]; po) of 96% and a Heart rate (Rattus norvegicus [16]) of 218 beats min-1. The Heart rate (Rattus norvegicus [17]) was 242 beats min-1, the inhibition in vivo at 10 mg/kg (Rattus norvegicus [10]) was 100% and the Inhibition (Rattus norvegicus [5]; route oral) was 75% and 97%. The Systolic blood pressure (Rattus norvegicus [11]) was 159 mmHg, the Systolic blood pressure (Rattus norvegicus [12]) was 163 mmHg and the Systolic blood pressure (Rattus norvegicus [13]) was 138 mmHg. It also gave a Heart rate (Rattus norvegicus [18]) of 175 beats min-1, a Heart rate (Rattus norvegicus [19]) of 218 beats min-1 and a Systolic blood pressure (Rattus norvegicus [15]) of 193 mmHg.
In the case of `C/N=C(\N)NC(=O)CN1C(C)C=C[C@H]1C` (stereo partly specified), the inhibition in vivo at 30 mg/kg (Rattus norvegicus [7]) was 88% and the inhibition (Rattus norvegicus [2]) was “inactive”.
`CC1C=C[C@@H](C)N1CC(=O)NC1=NCCN1` (stereo partly specified) was tested, and the inhibition in vivo at 30 mg/kg (Rattus norvegicus [7]) was 35% and the inhibition (Rattus norvegicus [2]) was “inactive”.
In the case of `CC1CC[C@@H](C)N1CC(=O)N=C(N)N` (stereo partly specified), the inhibition (Rattus norvegicus [1]) was “inactive” and the inhibition (Rattus norvegicus [2]) was “inactive”.
For `CC1C=C[C@@H](C)N1CCC(=O)N=C(N)N` (stereo partly specified), the inhibition (Rattus norvegicus [1]) was “inactive” and the inhibition (Rattus norvegicus [2]) was “inactive”.
Work on `CC1C=C[C@@H](C)N1CC(=O)N=C(N)N.Cl.Cl` (stereo in doubt; 2) yielded an inhibition in vivo at 30 mg/kg (Rattus norvegicus [7]) of 100%, an inhibition in vivo at 30 mg/kg (Rattus norvegicus [4]; po) of 99% and an inhibition in vivo at 3 mg/kg (Rattus norvegicus [20]) of 100%. For the same compound, the Heart rate (Rattus norvegicus [21]) was 395 beats min-1, the inhibition in vivo at 10 mg/kg (Rattus norvegicus [10]) was 100% and the Inhibition (Rattus norvegicus [5]; route oral) was 86%. For the same compound, the Heart rate (Rattus norvegicus [11]) was 373 beats min-1, the Systolic blood pressure (Rattus norvegicus [11]) was 137 mmHg and the Heart rate (Rattus norvegicus [12]) was 418 beats min-1. For the same compound, the Systolic blood pressure (Rattus norvegicus [12]) was 133 mmHg, the Heart rate (Rattus norvegicus [13]) was 443 beats min-1 and the Systolic blood pressure (Rattus norvegicus [13]) was 134 mmHg. The Systolic blood pressure (Rattus norvegicus [15]) was 133 mmHg and the inhibition in vivo at 1 mg/kg (Rattus norvegicus [22]) was 92%.
For `CC1C=C[C@@H](C)N1CC(=O)N=C(N)N` (stereo in doubt; 2), the inhibition (Rattus norvegicus [23]) was “Not siginificant” and the inhibition (Rattus norvegicus [24]) was “inactive”.
In the case of `CC1C=C[C@@H](C)N1CC(=O)N=C(N)N.Cl.Cl` (stereo in doubt; 10), the inhibition in vivo at 3 mg/kg (Rattus norvegicus [20]) was 100% and the Inhibition (Rattus norvegicus [5]; route oral) was 52%.
In the case of `CC1C=C[C@@H](C)N1CC(=O)N=C(N)N` (stereo in doubt; 10), the inhibition (Rattus norvegicus [25]) was “inactive”, the inhibition (Rattus norvegicus [26]) was “inactive” and the inhibition (Rattus norvegicus [27]) was “inactive”.
`CNC(=N)NC(=O)Nc1c(C)cccc1C` [LIDAMIDINE] showed an inhibition in vivo at 30 mg/kg (Rattus norvegicus [7]) of 100%, an inhibition in vivo at 30 mg/kg (Rattus norvegicus [4]; po) of 100% and an inhibition in vivo at 3 mg/kg (Rattus norvegicus [28]) of 100%. For the same compound, the inhibition (Rattus norvegicus [29]) was “inactive”, the inhibition (Rattus norvegicus [30]) was “inactive” and the inhibition in vivo at 10 mg/kg (Rattus norvegicus [10]) was 100%. For the same compound, the inhibition in vivo at 10 mg/kg (Rattus norvegicus [5]; po) was 68%, the Heart rate (Rattus norvegicus [11]) was 241 beats min-1 and the Systolic blood pressure (Rattus norvegicus [11]) was 132 mmHg. For the same compound, the Heart rate (Rattus norvegicus [12]) was 261 beats min-1, the Systolic blood pressure (Rattus norvegicus [12]) was 126 mmHg and the Heart rate (Rattus norvegicus [13]) was 298 beats min-1. It also gave a Systolic blood pressure (Rattus norvegicus [13]) of 131 mmHg, a Heart rate (Rattus norvegicus [15]) of 263 beats min-1 and a Systolic blood pressure (Rattus norvegicus [15]) of 123 mmHg. The inhibition (Rattus norvegicus [31]) was “inactive”.
For `CC1C=C[C@@H](C)N1CCN=C(N)N` (stereo partly specified), the inhibition (Rattus norvegicus [1]) was “inactive” and the inhibition (Rattus norvegicus [2]) was “inactive”.
